Source: ChEMBL document CHEMBL4400512, “Searching for new agents active against Candida albicans biofilm: A series of indole derivatives, design, synthesis and biological evaluation” (Eur J Med Chem, 2019)
Values after ≈ are worked out from the molar mass of the structure shown.

Assays:
Candida albicans [1] = test: Antibiofilm activity against Candida albicans ATCC 10261 assessed as inhibition of biofilm formation by XTT reduction assay; type: functional
How it was run: (§1)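 Biofilm method of Pierce et al. Biofilms were treated either during formation or once mature (24 h preformed). Metabolic activity of the cells within the biofilm was read by XTT reduction. BMIC50 is the lowest concentration giving a 50% drop in metabolic activity versus the untreated growth control. At least two experiments on separate dates, triplicate, reported as median.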

[2] = Toxicity in Galleria mellonella larvae assessed as larval survival at 1000 ug/ml after 72 hrs relative to control
How it was run: (§2)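 Ten healthy larvae per group, stored at 15°C in the dark. Each got a 20 µL injection into the haemocoel via the last left proleg, with compound freshly made in sterile water containing <1% v/v DMSO. Larvae were incubated at 30°C and survival scored every 24 h; death was no movement on stimulation plus cuticle discolouration. Controls were untreated, pierced-only and vehicle. Mean % survival of two independent experiments.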

Candida albicans [3] = test: Antibiofilm activity against Candida albicans PMC 1082 assessed as inhibition of mature biofilm formation by XTT reduction assay; type: functional; how it was run: as §1
[4] = Toxicity in Galleria mellonella larvae assessed as larval survival at 500 ug/ml after 48 hrs relative to control; how it was run: as §2
[5] = Toxicity in Galleria mellonella larvae assessed as larval survival at 100 ug/ml after 24 hrs relative to control; how it was run: as §2
Candida albicans [6] = test: Antibiofilm activity against Candida albicans PMC 1042 assessed as inhibition of biofilm formation by XTT reduction assay; type: functional; how it was run: as §1
Candida albicans [7] = test: Antifungal activity against planktonic form of Candida albicans PMC 1082 by broth microdilution method; type: organism-based; settings: in vitro
How it was run: (§3)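 Broth microdilution per CLSI M27-A3 and M27-S4. Strains were grown on Sabouraud dextrose agar at 35°C for 24 h. Final inoculum 1×10^3–5×10^3 cells/mL. Compounds were dissolved in DMSO (final <1%); 1% DMSO served as control. Final range 256–0.25 µg/mL. MIC50 is the lowest concentration giving ≥50% growth inhibition. Three independent experiments in duplicate, median; fluconazole as reference.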

Candida albicans [8] = test: Antibiofilm activity against Candida albicans ATCC 10231 assessed as inhibition of biofilm formation by XTT reduction assay; type: functional
How it was run: (§4)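 Biofilm assay after Pierce et al., with compound applied either during biofilm formation or to 24 h pre-formed (mature) biofilm. Read-out is metabolic activity of cells in the biofilm by XTT reduction. BMIC50 is the lowest concentration giving a 50% drop relative to untreated growth control. Tested in triplicate, at least two experiments on separate dates; median reported.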

[9] = Toxicity in Galleria mellonella larvae assessed as larval survival at 500 ug/ml after 24 hrs relative to control; how it was run: as §2
Candida albicans [10] = test: Antibiofilm activity against Candida albicans PMC 1042 assessed as inhibition of mature biofilm formation by XTT reduction assay; type: functional; how it was run: as §1
[11] = Toxicity in Galleria mellonella larvae assessed as larval survival at 500 ug/ml after 72 hrs relative to control; how it was run: as §2
Candida albicans [12] = test: Antifungal activity against planktonic form of Candida albicans ATCC 10261 by broth microdilution method; type: organism-based; settings: in vitro; how it was run: as §3
[13] = Toxicity in Galleria mellonella larvae assessed as larval survival at 50 ug/ml after 72 hrs relative to control; how it was run: as §2
[14] = Toxicity in Galleria mellonella larvae assessed as larval survival at 100 ug/ml after 72 hrs relative to control; how it was run: as §2
[15] = Toxicity in Galleria mellonella larvae assessed as larval survival at 10 ug/ml after 24 hrs relative to control; how it was run: as §2
[16] = Toxicity in Galleria mellonella larvae assessed as larval survival at 50 ug/ml after 48 hrs relative to control; how it was run: as §2
Candida albicans [17] = test: Antifungal activity against planktonic form of Candida albicans ATCC 10231 by broth microdilution method; type: organism-based; settings: in vitro
How it was run: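 CLSI M27-A3 broth microdilution. Cells grown on Sabouraud dextrose agar at 35°C for 24 h; final inoculum 1×10^3–5×10^3 cells/mL. Compounds from DMSO stocks, final DMSO below 1%, final range 256–0.25 µg/mL. Controls were DMSO 1% and fluconazole reference. MIC50 is the lowest concentration giving ≥50% growth inhibition. Three independent experiments in duplicate; median reported.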

[18] = Toxicity in Galleria mellonella larvae assessed as larval survival at 10 ug/ml after 72 hrs relative to control; how it was run: as §2
Candida albicans [19] = test: Antibiofilm activity against Candida albicans ATCC 10261 assessed as inhibition of mature biofilm formation by XTT reduction assay; type: functional; how it was run: as §1
Candida albicans [20] = test: Antibiofilm activity against Candida albicans ATCC 10231 assessed as inhibition of mature biofilm formation by XTT reduction assay; type: functional; how it was run: as §4
[21] = Toxicity in Galleria mellonella larvae assessed as larval survival at 1000 ug/ml after 48 hrs relative to control; how it was run: as §2
[22] = Toxicity in Galleria mellonella larvae assessed as larval survival at 10 ug/ml after 48 hrs relative to control; how it was run: as §2
Candida albicans [23] = test: Antibiofilm activity against Candida albicans PMC 1082 assessed as inhibition of biofilm formation by XTT reduction assay; type: functional; how it was run: as §1
Candida albicans [24] = test: Antifungal activity against planktonic form of Candida albicans PMC 1042 by broth microdilution method; type: organism-based; settings: in vitro; how it was run: as §3
[25] = Toxicity in Galleria mellonella larvae assessed as larval survival at 1000 ug/ml after 24 hrs relative to control; how it was run: as §2
[26] = Toxicity in Galleria mellonella larvae assessed as larval survival at 50 ug/ml after 24 hrs relative to control; how it was run: as §2
[27] = Toxicity in Galleria mellonella larvae assessed as larval survival at 100 ug/ml after 48 hrs relative to control; how it was run: as §2
[28] = Toxicity in Galleria mellonella larvae assessed as larval survival at 5 ug/ml after 72 hrs relative to control; how it was run: as §2
[29] = Toxicity in Galleria mellonella larvae assessed as larval survival at 5 ug/ml after 24 hrs relative to control; how it was run: as §2
[30] = Toxicity in Galleria mellonella larvae assessed as larval survival at 5 ug/ml after 48 hrs relative to control; how it was run: as §2

| Compound | MBIC50 (Candida albicans [1]) | MBIC50 (Candida albicans [3]) | survival at 48 h [4] | survival at 24 h [5] | MBIC50 (Candida albicans [6]) | MIC50 (Candida albicans [7]) | MBIC50 (Candida albicans [8]) | survival at 24 h [9] | MBIC50 (Candida albicans [10]) | survival at 72 h [11] | MIC50 (Candida albicans [12]) | survival at 72 h [13] | survival at 72 h [14] | survival at 24 h [15] | survival at 48 h [16] | MIC50 (Candida albicans [17]) | survival at 72 h [18] | MBIC50 (Candida albicans [19]) | MBIC50 (Candida albicans [20]) | survival at 48 h [22] | further results |
| --- | --- | --- | --- | --- | --- | --- | --- | --- | --- | --- | --- | --- | --- | --- | --- | --- | --- | --- | --- | --- | --- |
| CC(C)Cc1ccc(C(C)C(=O)NCCc2c[nH]c3ccccc23)cc1 (stereo unspecified) | 8 µg/mL | 4 µg/mL | 100% | 100% | 8 µg/mL | > 256 µg/mL | 16 µg/mL | 100% | 2 µg/mL | 100% | > 256 µg/mL | 100% | 100% | 100% | 100% | > 128 µg/mL | 100% | 8 µg/mL | 8 µg/mL | 100% | survival at 72 h [2]: 100%; survival at 48 h [21]: 100%; MBIC50 (Candida albicans [23]): 8 µg/mL; MIC50 (Candida albicans [24]): > 256 µg/mL; survival at 24 h [25]: 100%; survival at 24 h [26]: 100%; survival at 48 h [27]: 100% |
| c1ccc2c(CCNCc3ccc(CNCCc4c[nH]c5ccccc45)cc3)c[nH]c2c1 | 4 µg/mL | 4 µg/mL | 100% | 100% | 8 µg/mL | > 256 µg/mL | 16 µg/mL | 100% | 2 µg/mL | 100% | 256 µg/mL (≈ 606 µM) | 90% | 100% | 100% | 90% | > 128 µg/mL | 100% | 4 µg/mL | 8 µg/mL | 100% | survival at 72 h [28]: 100%; survival at 24 h [29]: 100%; survival at 48 h [30]: 100%; MBIC50 (Candida albicans [23]): 8 µg/mL; MIC50 (Candida albicans [24]): > 256 µg/mL; survival at 24 h [26]: 100%; survival at 48 h [27]: 100% |
| c1ccc(Oc2ccc(CNCCc3c[nH]c4ccccc34)cc2)cc1 | 8 µg/mL | 2 µg/mL | 70% | 100% | 8 µg/mL | 16 µg/mL (≈ 46.7 µM) | 2 µg/mL | 90% | 2 µg/mL | 70% | 16 µg/mL (≈ 46.7 µM) | 100% | 100% | 100% | 100% | 4 µg/mL (≈ 11.7 µM) | 100% | 8 µg/mL | 2 µg/mL | 100% | survival at 72 h [28]: 100%; survival at 24 h [29]: 100%; survival at 48 h [30]: 100%; MBIC50 (Candida albicans [23]): 8 µg/mL; MIC50 (Candida albicans [24]): 64 µg/mL (≈ 187 µM); survival at 24 h [26]: 100%; survival at 48 h [27]: 100% |
